Values after ≈ are worked out from the molar mass of the structure shown. Active and inactive are the calls of the source.
Key:
NCI-H460 [1] = assay: Selectivity ratio of IC30/IC50 for human NCI-H460 cells to IC30/IC50 for multidrug resistant human NCI-H460 cells; assay type: functional
Summary of the method: (§1)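 Fold threshold of 1.5 used to call selectivity to cancer cells, resistance, or selectivity to MDR cells.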

HaCaT [2] = assay: Cytotoxicity against human HaCaT cells after 72 hrs by MTT assay; assay type: cell-based; details: for IC50: Homo sapiens, HaCaT; for IC30: human, hacat
Summary of the method: (§2)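 Seeding in 96-well plates at 1000 (NCI-H460), 2000 (NCI-H460/R) or 4000 (HaCaT) cells/well, treated after 24 h for 72 h. MTT at 0.4 mg/mL final, 4 h at 37 °C. Formazan dissolved in DMSO, absorbance read at 540 nm. Inhibition % = (1 − A treated/A untreated)×100. IC30 and IC50 obtained by linear regression.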

Proteus hauseri = assay: Antibacterial activity against Proteus hauseri ATCC 13315 by broth microdilution method; assay type: functional
Summary of the method: (§3)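 Broth microdilution per NCCLS. Compounds dissolved in DMSO as 10 mg/mL stock, diluted in Mueller Hinton broth (bacteria) or Sabouraud dextrose broth (fungi). Amikacin served as the positive control for bacteria and nystatin for fungi.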

Kocuria rhizophila = assay: Antibacterial activity against Kocuria rhizophila ATCC 9341 by broth microdilution method; assay type: functional; details: DC2201; summary of the method: as §3
Escherichia coli = assay: Antibacterial activity against Escherichia coli ATCC 25922 by broth microdilution method; assay type: functional; summary of the method: as §3
[3] = Selectivity ratio of IC30/IC50 for human HaCaT cells to IC30/IC50 for multidrug resistant human NCI-H460 cells; assay type: ADME, cell-based; details: HaCaT cells versus multidrug resistant NCI-H460 cells; summary of the method: as §1
[4] = Selectivity ratio of IC30/IC50 for human HaCaT cells to IC30/IC50 for human NCI-H460 cells; assay type: ADME, cell-based; details: HaCaT cells versus NCI-H460 cells; summary of the method: as §1
Micrococcus luteus [5] = assay: Antibacterial activity against Micrococcus luteus ATCC 4698 by broth microdilution method; assay type: functional; details: NCTC 2665; summary of the method: as §3
Clostridium sporogenes = assay: Antibacterial activity against Clostridium sporogenes ATCC 19404 by broth microdilution method; assay type: functional; summary of the method: as §3
Salmonella enteritidis = assay: Antibacterial activity against Salmonella enterica subsp. enterica serovar Enteritidis ATCC 13076 by broth microdilution method; assay type: functional; summary of the method: as §3
Bacillus spizizenii = assay: Antibacterial activity against Bacillus subtilis ATCC 6633 by broth microdilution method; assay type: functional; summary of the method: as §3
Staphylococcus aureus = assay: Antibacterial activity against Staphylococcus aureus ATCC 6538 by broth microdilution method; assay type: functional; summary of the method: as §3
Pseudomonas aeruginosa = assay: Antibacterial activity against Pseudomonas aeruginosa ATCC 9027 by broth microdilution method; assay type: functional; summary of the method: as §3
NCI-H460 [6] = assay: Cytotoxicity against human NCI-H460 cells after 72 hrs by MTT assay; assay type: functional, cell-based; details: NCI-H460, 72 h; summary of the method: as §2
Micrococcus luteus [7] = assay: Antibacterial activity against Micrococcus luteus ATCC 10240 by broth microdilution method; assay type: functional; summary of the method: as §3
NCI-H460 [8] = assay: Cytotoxicity against multidrug resistant human NCI-H460 cells after 72 hrs by MTT assay; assay type: functional, cell-based; details: NCI-H460, 72 h; summary of the method: as §2
Candida albicans = assay: Antifungal activity against Candida albicans ATCC 10231 by broth microdilution method; assay type: functional; summary of the method: as §3
[9] = Induction of apoptosis in human HaCaT cells assessed as live cells at 25 uM after 72 hrs by annexin-V/propidium iodide staining-based flow cytometric analysis (reference value: 96.8%); assay type: cell-based; details: read-out: Activity
HaCaT [10] = assay: Induction of mitochondrial membrane potential depolarization in human HaCaT cells at 25 uM after 15 mins by JC1-staining-based flow cytometric analysis; assay type: cell-based; details: 0.25 h
Summary of the method: (§4)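 Cells treated with 25 µM compound, with CDDP 5 µM as control. Stained with JC-1 for 15 min at 37 °C in a CO2 incubator, washed twice in assay buffer and resuspended in PBS. Flow cytometry read red aggregate (FL2-H) versus green monomer (FL1-H) fluorescence. Live cells were also imaged by fluorescence microscopy.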

NCI-H460 [11] = assay: Induction of mitochondrial membrane potential depolarization in multidrug resistant human NCI-H460 cells at 25 uM after 15 mins by JC1-staining-based flow cytometric analysis; assay type: functional, cell-based; summary of the method: as §4
NCI-H460 [12] = assay: Induction of apoptosis in multidrug resistant human NCI-H460 cells assessed as dead cells at 25 uM after 72 hrs by annexin-V/propidium iodide staining-based flow cytometric analysis (reference value: 1.5%); assay type: functional
NCI-H460 [13] = assay: Induction of mitochondrial membrane potential depolarization in human NCI-H460 cells at 25 uM after 15 mins by JC1-staining-based flow cytometric analysis; assay type: functional, cell-based; summary of the method: as §4
NCI-H460 [14] = assay: Induction of apoptosis in human NCI-H460 cells assessed as late apoptotic/necrotic cells at 25 uM after 72 hrs by annexin-V/propidium iodide staining-based flow cytometric analysis (reference value: 0.2%); assay type: functional
HaCaT [15] = assay: Induction of apoptosis in human HaCaT cells assessed as dead cells at 25 uM after 72 hrs by annexin-V/propidium iodide staining-based flow cytometric analysis (reference value: 2.8%); assay type: cell-based
HaCaT [16] = assay: Induction of superoxide anion generation in human HaCaT cells at 25 uM after 72 hrs by DHE staining-based flow cytometric analysis relative to control; assay type: cell-based
Summary of the method: (§5)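 Seeded as for cell death (50,000 or 100,000 cells/well), treated 72 h at 25 µM, with CDDP 5 µM as control. Adherent cells trypsinized and loaded with 1 µM DHE for 30 min at 37 °C in the dark, then washed twice in PBS. Flow cytometry at ex 488/em 585 nm (FL2-H). Mean fluorescence intensity corrected for autofluorescence and compared with untreated control.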

NCI-H460 [17] = assay: Induction of apoptosis in multidrug resistant human NCI-H460 cells assessed as live cells at 25 uM after 72 hrs by annexin-V/propidium iodide staining-based flow cytometric analysis (reference value: 96.4%); assay type: functional
NCI-H460 [18] = assay: Induction of superoxide anion generation in human NCI-H460 cells at 25 uM after 72 hrs by DHE staining-based flow cytometric analysis relative to control; assay type: functional, cell-based; summary of the method: as §5
HaCaT [19] = assay: Induction of apoptosis in human HaCaT cells assessed as early apoptotic cells at 25 uM after 72 hrs by annexin-V/propidium iodide staining-based flow cytometric analysis (reference value: 0.2%); assay type: cell-based
HaCaT [20] = assay: Induction of apoptosis in human HaCaT cells assessed as late apoptotic/necrotic cells at 25 uM after 72 hrs by annexin-V/propidium iodide staining-based flow cytometric analysis (reference value: 0.2%); assay type: cell-based
NCI-H460 [21] = assay: Induction of apoptosis in multidrug resistant human NCI-H460 cells assessed as early apoptotic cells at 25 uM after 72 hrs by annexin-V/propidium iodide staining-based flow cytometric analysis (reference value: 1.1%); assay type: functional
NCI-H460 [22] = assay: Induction of apoptosis in multidrug resistant human NCI-H460 cells assessed as late apoptotic/necrotic cells at 25 uM after 72 hrs by annexin-V/propidium iodide staining-based flow cytometric analysis (reference value: 1%); assay type: functional
NCI-H460 [23] = assay: Induction of apoptosis in human NCI-H460 cells assessed as dead cells at 25 uM after 72 hrs by annexin-V/propidium iodide staining-based flow cytometric analysis (reference value: 1.2%); assay type: functional
Aspergillus brasiliensis = assay: Antifungal activity against Aspergillus brasiliensis ATCC 16404 by broth microdilution method; assay type: functional; summary of the method: as §3
Saccharomyces cerevisiae = assay: Antifungal activity against Saccharomyces cerevisiae ATCC 9763 by broth microdilution method; assay type: functional; summary of the method: as §3
NCI-H460 [24] = assay: Induction of apoptosis in human NCI-H460 cells assessed as early apoptotic cells at 25 uM after 72 hrs by annexin-V/propidium iodide staining-based flow cytometric analysis (reference value: 0.3%); assay type: functional
NCI-H460 [25] = assay: Induction of superoxide anion generation in multidrug resistant human NCI-H460 cells at 25 uM after 72 hrs by DHE staining-based flow cytometric analysis relative to control; assay type: functional, cell-based; summary of the method: as §5
NCI-H460 [26] = assay: Induction of apoptosis in human NCI-H460 cells assessed as live cells at 25 uM after 72 hrs by annexin-V/propidium iodide staining-based flow cytometric analysis (reference value: 98.3%); assay type: functional

Row | Structure (SMILES) | IC50 (HaCaT [2]) | IC30 (HaCaT [2]) | selectivity ratio [3] | selectivity ratio [4] | IC30 (NCI-H460 [6]) | IC50 (NCI-H460 [6]) | IC30 (NCI-H460 [8]) | IC50 (NCI-H460 [8]) | viability at 72 h, 25 µM [9] | Activity (NCI-H460 [12]) | Activity (NCI-H460 [14]) | Activity (HaCaT [15]) | Activity (NCI-H460 [17]) | Activity (HaCaT [19]) | Activity (HaCaT [20]) | Activity (NCI-H460 [21]) | Activity (NCI-H460 [22]) | Activity (NCI-H460 [23]) | Activity (NCI-H460 [24]) | Activity (NCI-H460 [25]) | further results
1 | CC(C)(C)C1=CC(=O)C(NCc2ccccc2)=CC1=O | 28 µM | 12 µM | ≤ 1.5 | ≤ 1.5 | 13 µM | 19 µM | 5 µM | 15 µM | – | – | – | – | – | – | – | – | – | – | – | – | selectivity ratio (NCI-H460 [1]): <=1.5; MIC (Proteus hauseri): 2320 µM (≈ 626 µg/mL); MIC (Kocuria rhizophila): 4650 µM (≈ 1250 µg/mL); MIC (Escherichia coli): 36 µM (≈ 9.7 µg/mL); MIC (Micrococcus luteus [5]): 2320 µM (≈ 626 µg/mL); MIC (Clostridium sporogenes): 2320 µM (≈ 626 µg/mL); MIC (Salmonella enteritidis): 4650 µM (≈ 1250 µg/mL); MIC (Bacillus spizizenii): 4650 µM (≈ 1250 µg/mL); MIC (Staphylococcus aureus): 72 µM (≈ 19.4 µg/mL); MIC (Pseudomonas aeruginosa): 4650 µM (≈ 1250 µg/mL); MIC (Micrococcus luteus [7]): 18 µM (≈ 4.85 µg/mL)
2 | CCCCCCCCNC1=CC(=O)C=C(C(C)(C)C)C1=O | 30 µM | 18 µM | ≤ 1.5 | ≤ 1.5 | 5 µM | 20 µM | 8 µM | 21 µM | 77% | 36.4% | 2.9% | 19.8% | 61.4% | 0.6% | 2.6% | 0.1% | 2.1% | 42% | 0.2% | Active | MIC (Candida albicans): 67 µM (≈ 19.5 µg/mL); Activity (HaCaT [10]): Non-toxic; Activity (NCI-H460 [11]): Active; Activity (NCI-H460 [13]): Active; Activity (HaCaT [16]): Non-toxic; Activity (NCI-H460 [18]): inactive; MIC (Aspergillus brasiliensis): 2150 µM (≈ 626 µg/mL); MIC (Saccharomyces cerevisiae): 539 µM (≈ 157 µg/mL); Activity (NCI-H460 [26]): 54.9%
3 | CC1=CCC[C@H]2[C@](C)(CC3=CC(=O)C=C(NCCc4ccccc4)C3=O)[C@@H](C)CC[C@]12C | 23 µM | 18 µM | ≤ 1.5 | ≤ 1.5 | 14 µM | 21 µM | 6 µM | 11 µM | 58.1% | 42.3% | 0.2% | 41.3% | 53% | 0.2% | 0.4% | 1.2% | 3.5% | 28% | 0.1% | Active | selectivity ratio (NCI-H460 [1]): <=1.5; Activity (HaCaT [16]): Toxic; Activity (NCI-H460 [26]): 71.7%
4 | CC1=CCC[C@H]2[C@](C)(CC3=CC(=O)C=CC3=O)[C@@H](C)CC[C@]12C [AVARONE] | 37 µM | 16 µM | ≤ 1.5 | ≤ 1.5 | 36 µM | 84 µM | 10 µM | 24 µM | 78.3% | 8.9% | 16.3% | 9.1% | 65.8% | 2.5% | 10.1% | 2.6% | 22.7% | 6.3% | 3.4% | Active | Activity (NCI-H460 [18]): Active; Activity (NCI-H460 [26]): 74%

From ChEMBL document CHEMBL3822380, “Simple avarone mimetics as selective agents against multidrug resistant cancer cells” (Eur J Med Chem, 2016)
